Values joined by “and” are separate entries in the source; they are usually repeats but may differ in a detail not shown here. Identical values can stand only once. The campaign covered roughly 2,500 compounds. About 1,500 (60%) were called active. The set was probably picked from earlier hits. Not all results are given here. Values without a mark were called inactive.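 The calls were made as follows: active = inhibition of at least 30% at 20 µM; inactive = the rest.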

Sequence of Carboxy-terminal domain RNA polymerase II polypeptide A small phosphatase 1 (Homo sapiens) (Q9GZU7 76-261 limits assumed): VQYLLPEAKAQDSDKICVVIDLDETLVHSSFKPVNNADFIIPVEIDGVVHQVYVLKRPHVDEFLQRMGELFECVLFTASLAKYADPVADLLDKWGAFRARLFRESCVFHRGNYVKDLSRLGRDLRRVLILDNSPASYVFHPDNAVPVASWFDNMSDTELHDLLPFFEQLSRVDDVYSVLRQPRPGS

The test concerns the target Carboxy-terminal domain RNA polymerase II polypeptide A small phosphatase 1 (Homo sapiens) (UniProt Q9GZU7). Briefly: SCP1 dephosphorylation blockade at one dose – biochemical, colorimetric, single concentration, confirmation (AID 540281).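 Also: plate controls were DMSO with enzyme for no effect and buffer wells lacking enzyme for full effect.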 As to conditions: recombinant SCP-1 catalytic domain, phosphate release, malachite green absorbance; at 20 µM; stronger effect = higher value. Put shortly:
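Assay system: SCP-1 catalytic fragment (residues 76-261). Schedule: 45 min enzyme reaction at room temperature. Medium: Tris acetate pH 5.5 buffer with Mg2+ and detergent. Compound: one dose, 20 µM final, 1.0% DMSO. Reagent: Phospho-17-mer peptide substrate. Detection: absorbance at 630 nm, free phosphate colorimetry.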
With `COc1ccc(NC(=O)CN(C)C(=O)/C=C/c2cn(Cc3ccccc3)nc2-c2cccnc2)cc1`, the inhibition (in general, the change of the read-out against control, counted positive when it falls) was 84.6% (active).

As for `O=C(COC(=O)c1ccccc1O)NCc1ccco1`, the inhibition is 59.3% (active).

Turning to `CSc1ccc(/C=N/NC(=O)c2cccc(Cl)c2)cc1`, the inhibition was 59.9% (active).

On to `CO/N=C(\C(=O)N[C@@H]1C(=O)N2C(C(=O)O)=C(COC(C)=O)CS[C@H]12)c1csc(N)n1` (stereo in doubt), for which the inhibition is 43.7% (active).

Regarding `Cn1c(N)c(C(=O)COC(=O)c2ccc3ccccc3c2)c(=O)n(C)c1=O`, the inhibition is -18.1%.

Take `CC1CCN(c2ccc(S(=O)(=O)Nc3cc(C(=O)O)cc(C(=O)O)c3)cc2[N+](=O)[O-])CC1`: the inhibition is 51.3% (active).

Regarding `CC(=O)Nc1ccc(N2C(=O)CCC2=O)cc1C`, the inhibition is -5.6%.

Consider `C[C@H](CO)N1C[C@H](C)[C@@H](CN(C)C(=O)NC2CCCCC2)Oc2ccc(NC(=O)c3ccncc3)cc2C1=O`, for which the inhibition is 6.94%.

As for `COc1ccc(Cl)cc1NC(=O)CCS(=O)(=O)c1ccc(Br)cc1`, the inhibition is 62.9% (active).

For `COc1ccc(/C=C/C(=O)OCC(=O)NC2CCCCCC2)cc1OC`, the inhibition is 45.2% (active).

With `COC(=O)c1ccccc1NC(=O)C1(S(=O)(=O)c2ccc(Cl)cc2)CC1`, the inhibition was -25%.

`CN(c1ccccc1)S(=O)(=O)c1ccc(Cl)c(C(=O)OCC(=O)NCc2ccco2)c1`: the inhibition was 56.5% (active).

Take `Cc1ccc(N=Cc2c(O)n(-c3nccs3)c(=O)c3ccccc23)c(C)c1`: the inhibition was -12.9%.

Take `COc1cc(/C=C/C2=CC(C)(C)NC(=S)N2)cc(OC)c1OC`: the inhibition was -11.8%.

For `O=C(COC(=O)c1cnc(Cl)c(Cl)c1)NCc1ccco1`, the inhibition is 44.4% (active).

Take `Cc1ccc(S(=O)(=O)Nc2ccc3c(c2)C(=O)N([C@H](C)CO)C[C@@H](C)[C@@H](CN(C)C(=O)Nc2cccc4ccccc24)O3)cc1`: the inhibition is 5.11%.

As to `O=C(Nc1cccc(F)c1)[C@@H]1CCCN1`, the inhibition is 0.82%.

With `CNS(=O)(=O)c1cccc(C(=O)OCC(=O)N2c3ccccc3NC(=O)C2(C)C)c1`, the inhibition was 48.6% (active).

In the case of `N#Cc1ccc(C(=O)Nc2cccc3cccnc23)c(F)c1`, the inhibition is 3.88%.

`O=C(COC(=O)/C=C/c1ccc(Br)o1)Nc1cccc(S(=O)(=O)N2CCOCC2)c1`: the inhibition was 16.4%.

For the compound `O=C(NNC(=O)c1ccc2ccccc2c1)c1ccc(Cl)cc1`, the inhibition is 57.2% (active).

For the compound `O=C(CN1CCN(c2ccc(Cl)cc2)CC1)c1ccccc1`, the inhibition is -15.3%.

In the case of `O=C(NN1C(=O)C2C3C=CC(O3)C2C1=O)c1ccccc1` (stereo not drawn), the inhibition is -10.8%.

In the case of `CC[n+]1c(C)n(-c2ccccc2)c2ccc(NC(C)=O)cc21`, the inhibition is 85.8% (active).

For the compound `Cc1nnc(SCC(=O)Nc2ccc(S(=O)(=O)Nc3ccc(Cl)nn3)cc2)s1`, the inhibition is 58.2% (active).

Turning to `Cc1nn(-c2cc(Cl)ccc2N)c(=O)c2ccccc12`, the inhibition is 32.6% (active).

For `Cc1oc2c(C)c3oc(=O)c(CC(=O)N[C@@H](CC(C)C)C(=O)N[C@@H](Cc4ccccc4)C(=O)O)c(C)c3cc2c1C`, the inhibition is 80.1% (active).

`COCCCn1c(Cc2csc(Nc3cccc(Cl)c3)n2)nnc1SCC(=O)OC1CCCCC1`: the inhibition was 59.1% (active).

With `COc1ccc(N2CCN(C(=O)CSc3nc4cc(OC)c(OC)cc4cc3C#N)CC2)cc1`, the inhibition was 25.3%.

For the compound `C[N+](C)(C)CCNC(=O)c1cc[n+](Cc2ccccc2)c(/C=N/O)c1`, the inhibition is 83.3% (active).

As for `COc1ccc(OCC(=O)NNC(=O)c2ccc(-c3ccccc3)cc2)cc1`, the inhibition was 67.5% (active).

Consider `O=C(Cn1cc(/C=N/NC(=O)c2cccc(C(F)(F)F)c2)c2ccccc21)Nc1ccc(F)cc1`, for which the inhibition is 39.4% (active).

On to `COc1cccc2sc(N(CCCN(C)C)C(=O)C(c3ccccc3)c3ccccc3)nc12`, for which the inhibition was -18.8%.

On to `Cc1ccc(/C=C/C(=O)Nc2ccc([N+](=O)[O-])c(NC(=O)/C=C/c3ccc(C)o3)c2)o1`, for which the inhibition is 66.7% (active).

For the compound `COc1cccc2cc(-c3cc(=O)oc4cc(C)c(O)cc34)oc12`, the inhibition was 57.7% (active).

For the compound `Cc1ccc(CCCOC(=O)C[N+]2(C)CCCC2)cc1`, the inhibition is 78.5% (active).

Turning to `Cc1ccc(NC(=O)c2cc(-c3ccc(C)o3)nc3ccccc23)nc1`, the inhibition was 67.9% (active).

As to `O=c1[nH]n(-c2ccc([N+](=O)[O-])cc2)c(=O)c2ccccc12`, the inhibition was 46.7% (active).

As for `NC(=O)NC(=O)CSc1nc2cc([N+](=O)[O-])ccc2n1-c1cccc(C(F)(F)F)c1`, the inhibition is -1.8%.

As to `Cc1c([N+](=O)[O-])c(N)nn1C`, the inhibition is 3.58%.

For the compound `O=C(c1ccc(CS(=O)(=O)c2ccccc2)o1)N1CCN(c2ccccc2)CC1`, the inhibition is 59.1% (active).

Turning to `Cc1c(Cl)cnc(NC(=O)COC(=O)c2ccc(S(=O)(=O)NCc3ccco3)cc2)c1Cl`, the inhibition was 67% (active).

For `COc1ccc(OC)c(NC(=O)CSc2nc(-c3ccccc3)cc(=O)[nH]2)c1`, the inhibition is -9.58%.

As for `ON=C1/C(=N\O)CC2(C/C1=N/O)OCCO2`, the inhibition is 36.9% (active).

On to `CCOC(=O)C1=C(C)c2ccccc2OC1(C)C(=O)OCC` (stereo not drawn), for which the inhibition is 39.1% (active).

Consider `Nn1cnnc1N/N=C/c1cc([N+](=O)[O-])c(Cl)cc1Cl`, for which the inhibition is 86.2% (active).

In the case of `O=C(CCC(=O)N/N=C/c1ccc(Br)o1)N/N=C/c1ccc(Br)o1`, the inhibition was 40.3% (active).

As for `O=C(c1cc2c(s1)CCC2)N1CCN(c2ccccc2)CC1`, the inhibition is 31.4% (active).

As to `O=C(CCNC(=O)c1ccccc1)NN=Cc1ccc(Br)o1`, the inhibition is 45% (active).

For `Cc1ccc(CCNC(=O)c2ccc3nc4ccccc4c(=O)n3c2)cc1`, the inhibition is 41.5% (active).

As for `CC(NC(=O)CC1SC(N)=NC1=O)c1ccccc1` (stereo not drawn), the inhibition is -28.8%.

In the case of `O=c1c2cc(-c3ccccc3)sc2nc2n1N=C(c1cccs1)CS2`, the inhibition was 38.4% (active).

Consider `COc1ccc2[nH]c3c(C)c4cc[n+](C)cc4c(C)c3c2c1`, for which the inhibition is -2.43%.

Take `CCc1ccc(NC(=O)CS(=O)CC(=O)NCCCc2ccccc2)cc1` (stereo not drawn): the inhibition is 93.8% (active).

Consider `C=CC1C(OC2OC(CO)C(O)C(O)C2O)OC=C(C(=O)OC)C1CC1CC(=O)CC(CC(=O)CCc2ccc(O)cc2)O1` (stereo not drawn), for which the inhibition is -13.1%.

Turning to `Cc1ccc(C2(C)NC(=O)N(CC(=O)Nc3ccccc3C(=O)N3CCCCC3)C2=O)cc1` (stereo not drawn), the inhibition is -13.7%.

Consider `O=C1CCC(CCC(=O)N2CCCC(C(=O)c3ccc(Cl)cc3)C2)=NN1` (stereo not drawn), for which the inhibition is -8.97%.

Regarding `COc1cccc(NC(C)=[N+](C)CCNS(=O)(=O)c2ccc(Cl)cc2)c1`, the inhibition is 92.4% (active).

As for `Cc1c(CCC(=O)O)c(=O)oc2c(C)c(OCc3ccccc3Cl)ccc12`, the inhibition was 58.5% (active).

Consider `O=C(COC(=O)CCC(=O)c1cccs1)NCc1ccco1`, for which the inhibition was 75.5% (active).

For the compound `N/C(=N\OC(=O)N1c2ccccc2Sc2ccccc21)c1ccc(Br)cc1`, the inhibition is 46.1% (active).

Take `Cc1cc(C(=O)OCC(=O)NCc2ccco2)c(C)n1-c1ccccc1`: the inhibition was 67.3% (active).

For `Cc1ccn2c(=O)nc(SCC(=O)NCc3ccc4c(c3)OCO4)nc2c1`, the inhibition was 57.6% (active).

Take `CCOc1ccccc1/C=c1\sc2nc(-c3ccco3)nn2c1=O`: the inhibition was 61% (active).

In the case of `COCCCNc1nc2ccccc2nc1NS(=O)(=O)c1ccc(F)cc1`, the inhibition was -5.57%.

For the compound `O=S(=O)(Nc1ccccc1Cl)c1cccc2nsnc12`, the inhibition is 48.1% (active).

Consider `CCCCCN1CC(O)=C(c2nc(-c3ccc(Cl)cc3)cs2)C1=N`, for which the inhibition is 71.5% (active).

As for `O=C(O)c1ccc(N/N=C/c2ccc3ncccc3c2)cc1`, the inhibition is 39.7% (active).

For the compound `Cc1ccc(S(=O)(=O)Nc2nc(C)cc(-n3nc(C)cc3C)n2)cc1`, the inhibition was -2.85%.

`Cc1ccccc1NC(=O)CN1C(=O)N/C(=C\c2cccn2-c2cccc(C(=O)O)c2)C1=O`: the inhibition was 82.2% (active).

Consider `CCC(=O)Nc1ccccc1N1CCN(S(C)(=O)=O)CC1`, for which the inhibition is -7.14%.

On to `CN(CC(=O)Nc1cccc(F)c1)C(=O)C1CC(=O)N(CCc2ccccc2)C1` (stereo not drawn), for which the inhibition was -11.8%.

Regarding `O=C(CNC(=O)C(c1ccccc1)c1ccccc1)N/N=C\c1ccc2c(c1)OCO2`, the inhibition was -8.05%.

With `Cc1ccc(NC(=O)COc2ccc(/C=N\NC(=O)c3cccnc3)cc2)cc1C`, the inhibition was 81% (active).

Turning to `COc1cccc(CNS(=O)(=O)c2csc(C(N)=O)c2)c1`, the inhibition was -12.2%.

On to `Cc1c(CCC(=O)O)c(=O)oc2cc(OCc3ccc(Br)cc3)ccc12`, for which the inhibition is 38.7% (active).

Regarding `O=C(c1ccc2c(c1)OCO2)N1CCNc2ccccc2C1`, the inhibition was -27.2%.

On to `CC(=O)Nc1ccccc1Sc1ccc2c3c(cccc13)C(=O)N(c1ccc(C)cc1)C2=O`, for which the inhibition is 0.82%.

As for `Cc1ccc(NC(=O)COC(=O)C2C3CC4OC(=O)C2C4C3)cc1Cl` (stereo not drawn), the inhibition was -2.24%.

Regarding `COc1cc(Cl)cc(C2NC(=O)NC(C)=C2C(=O)NCc2ccccc2)c1O` (stereo not drawn), the inhibition was -19.7% and -13.7%.

For `COc1ccc(S(=O)(=O)c2c[nH]c(=S)[nH]c2=O)cc1Cl`, the inhibition was 40.6% (active).

For `COC(=O)c1ccc(-c2c(-c3ccccc3)ncc3cc(OC)c(OC)cc23)cc1`, the inhibition was -1.8%.

On to `N#Cc1ccccc1CN1C(=O)S/C(=C/c2cccn2-c2cccc(C(=O)O)c2)C1=O`, for which the inhibition was 67% (active).

Take `O=C(Nc1cccc(F)c1)c1cc(-c2ccco2)nc2ccccc12`: the inhibition is 50.4% (active).

As for `Cc1cc(/C=C2\SC(=O)N(C)C2=O)c(C)n1-c1cccc(C(=O)O)c1`, the inhibition is 38.7% (active).

For `Cc1ccc(SCC(=O)NC(=O)NCc2ccco2)c(C)c1`, the inhibition is 73.6% (active).

For `CC(C)c1ccc(NC(=S)NNc2ccc(Cl)c(C(=O)O)c2)cc1`, the inhibition was 4.8%.

Turning to `COC(=O)C[n+]1cccc2ccccc21`, the inhibition is 21%.

With `N#CC1=C(SCc2ccccc2)NC(=O)C(C#N)C12CCCC2` (stereo not drawn), the inhibition is 9.2%.

Regarding `C=Cc1ccc(C(=O)N2CCCC(CCC(=O)N3CCN(c4ccccn4)CC3)C2)cc1` (stereo not drawn), the inhibition is 67% (active).

Regarding `C=C1c2cccc(OC)c2O[C@H](C(=O)OCC)[C@@H]1CCCCCC`, the inhibition was 88% (active).

Regarding `CC1=NNC(=O)C1CCC(=O)N/N=C\c1cccc(Cl)c1` (stereo not drawn), the inhibition was -18.8%.

Turning to `COc1cccc(CC(=O)OCC(=O)NCc2ccc3c(c2)OCO3)c1`, the inhibition is -5.6%.

Values taken from PubChem BioAssay AID540281 (Sanford-Burnham Center for Chemical Genomics, 2011).
